According to paper PMC8809242 (Acta Pharmacologica Sinica, 2022):

Columns and labels:
GR = GR nuclear translocation, confocal microscopy in A549 cells; type: cell-based, human; conditions: 10 μM, 2 h
[1] = system: AP-1-dependent transcription (GR transrepression); type: cell-based; conditions: Homo sapiens, HeLa, read-out: IC50, AP-1 Luc transrepression
How it was run: (§1)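 HeLa cells grown 24 h in 5% CSS DMEM, then lipofected for 24 h with 71 ng GRα, 5 ng Renilla, and 24 ng reporter (NF-κB-Luc or 5×AP-1-Luc). Cells were stimulated with TNF-α 5 ng/mL (NF-κB) or PMA 1 ng/mL (AP-1) plus test compound. Lysates were read by dual firefly/Renilla luciferase.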

PR = PR selectivity, ARR3tk-luciferase reporter in PC3 cells transfected with hPR; type: cell-based, human; conditions: various concentrations, 16 h; 10 nM progesterone = 100%
How it was run: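 PR counter-screen in PC3 cells: 1 × 10^4 cells/well in 3% CSS DMEM for 24 h. Lipofection for 24 h with 50 ng hPR, 50 ng ARR3tk-luciferase, and 5 ng Renilla per well. Then 16 h exposure to 10 nM progesterone or test compound, and luciferase measurement.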

RAW264.7 cells [2] = type: cell-based, mouse; conditions: 10 μM with 20 ng/mL LPS overnight
RAW264.7 cells [3] = assay: Real-time quantitative PCR in LPS-stimulated RAW264.7 cells; type: cell-based, mouse; conditions: RAW264.7, 20 ng/mL LPS, 10 μM, 18 h
How it was run: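 Mouse RAW264.7 macrophages (1 × 10^6 per well) were cultured 24 h in 3% CSS DMEM. They were then co-treated with 20 ng/mL LPS and 10 μM test compound for 18 h. Total RNA was reverse-transcribed and target transcripts were measured by SYBR Green qPCR, with GAPDH normalisation and 2^−ΔΔCt relative quantitation.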

[4] = system: NF-κB-dependent transcription (GR transrepression); type: cell-based; conditions: Homo sapiens, HeLa, read-out: IC50, NF-κB Luc transrepression
How it was run: as §1

MR = MR selectivity, MMTV luciferase reporter in 293T cells transfected with pCMV-hMR; type: cell-based, human; conditions: various concentrations, 16 h; 10 nM aldosterone = 100%
How it was run: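 Human MR counter-screen. 293T cells were seeded at 1 × 10^4 cells/well in 3% CSS DMEM for 24 h. They were then lipofected for 24 h with 71 ng pCMV-hMR, 24 ng pGL4.36 MMTV-luc2P, and 5 ng Renilla. Next they were treated for 16 h with 10 nM aldosterone or test compound. Firefly luciferase read-out.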

AR = type: cell-based, human; conditions: various concentrations, 72 h; 10 nM DHT = 100%

| IC50 [1] | IC50 [4] | SMILES | GR nuclear translocation (GR) | off-target activation effect on PR (PR) | number of repressed genes (RNA-seq) (RAW264.7 cells [2]) | SOCS3 mRNA regulation (Q-PCR) (RAW264.7 cells [3]) | off-target activation effect on MR (MR) | off-target activation effect on AR (AR) |
| --- | --- | --- | --- | --- | --- | --- | --- | --- |
| 48.8 ± 7.1 nM | 14 ± 2.19 nM | C[C@@H]1C[C@H]2[C@@H]3CCC4=CC(=O)C=C[C@]4(C)[C@@]3(F)[C@@H](O)C[C@]2(C)[C@@]1(O)C(=O)CO [Dex, dexamethasone] | promoted the translocation of GR from the cytoplasm to the nucleus | strong activation effects | 117 | downregulated only by HT-15 but not Dex | strong activation effects | strong activation effects |
| – | – | CC(C)[C@H](NC(=O)C(C)(F)F)[C@H](Oc1ccc2c(cnn2-c2ccc(=O)n(C)c2)c1)c1ccccc1 [Azd9567] | promoted the translocation of GR from the cytoplasm to the nucleus | – | – | – | – | – |
